Experimental findings from ChEMBL document CHEMBL3243919, “11,12-Secoprostaglandins. 3. 8-Alkylthio(sulfinyl and sulfonyl)-12-hydroxyalkanoic acids and related compounds” (J Med Chem, 1977) are described below.

Calls of active or inactive are those of the source. The rule behind the calls is not given here.

The species named for series [1] is Mus musculus. The series is described as follows: Binding affinity to prostanoid receptor in [8-14C]adenine-treated CD-1 mouse ovary assessed as increase in c-AMP production at 1 ug/ml after 30 mins by paper chromatographic analysis in presence of phosphodiesterase inhibitor theophylline relative to control. The class given is tissue-based. The settings on record: Female gonad. Summed up: (§1)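 Mouse ovaries, three per incubation (15-25 mg), preincubated 1 h at 37 °C with shaking in aerated Krebs-Ringer phosphate buffer pH 7.2 containing [8-14C]adenine. Theophylline and test compound (in Me2SO) were then added, with a further 30 min at 37 °C. Stopped with trichloroacetic acid, homogenized and centrifuged. [14C]-cAMP isolated, including paper chromatography. Result is fold increase over untreated ovaries.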

The species entered for series [2] is Mus musculus. The series is described as follows: Binding affinity to prostanoid receptor in [8-14C]adenine-treated CD-1 mouse ovary assessed as increase in c-AMP production at 50 ug/ml after 30 mins by paper chromatographic analysis in presence of phosphodiesterase inhibitor theophylline relative to control. The class given is tissue-based. The conditions noted are these: Female gonad. Summed up: as §1

The species named for series [3] is Rattus norvegicus. The series is described as follows: Binding affinity to prostanoid receptor in rat lipocytes assessed as compound equivalent to cold PGE1 in displacing [3H]-PGE1 from receptor after 60 mins. The class given is cell-based. Summed up: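 Test compound incubated with 0.4 ng [3H]-PGE1 and 125 µg rat lipocyte binding preparation for 60 min at 37 °C. Bound [3H]-PGE1 then measured. Three test concentrations, run in duplicate.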

Series [4] is filed under the species Mus musculus. The series is described as follows: Binding affinity to prostanoid receptor in [8-14C]adenine-treated CD-1 mouse ovary assessed as increase in c-AMP production at 200 ug/ml after 30 mins by paper chromatographic analysis in presence of phosphodiesterase inhibitor theophylline relative to control. The conditions noted are these: Female gonad. The class given is tissue-based. Summed up: as §1

The species named for series [5] is Mus musculus. The series is described as follows: Binding affinity to prostanoid receptor in [8-14C]adenine-treated CD-1 mouse ovary assessed as increase in c-AMP production at 25 ug/ml after 30 mins by paper chromatographic analysis in presence of phosphodiesterase inhibitor theophylline relative to control. The class given is tissue-based. The conditions noted are these: Female gonad. A digest of the protocol: as §1

For series [6], the species on record is Mus musculus. The series is described as follows: Binding affinity to prostanoid receptor in [8-14C]adenine-treated CD-1 mouse ovary assessed as increase in c-AMP production at 100 ug/ml after 30 mins by paper chromatographic analysis in presence of phosphodiesterase inhibitor theophylline relative to control. The conditions noted are these: Female gonad. It counts as tissue-based. A digest of the protocol: as §1

The species entered for series [7] is Mus musculus. The series is described as follows: Binding affinity to prostanoid receptor in [8-14C]adenine-treated CD-1 mouse ovary assessed as increase in c-AMP production at 10 ug/ml after 30 mins by paper chromatographic analysis in presence of phosphodiesterase inhibitor theophylline relative to control. The class given is tissue-based. The settings on record: Female gonad. Summed up:
as §1

For series [8], the species on record is Homo sapiens. The series is described as follows: Binding affinity to prostanoid receptor in [8-14C]adenine-treated human psoriatic skin slices assessed as increase in c-AMP production at 25 ug/ml after 30 mins by paper chromatographic analysis relative to control. A digest of the protocol: (§2)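 Psoriatic skin biopsied from patients off medication ≥48 h, under sc 1-2% lidocaine, and cut into 10-30 mg slices. Preincubated with [14C]adenine about 60 min at 22 °C, then 45 min at 37 °C, then 30 min at 37 °C with test compound. Stopped with TCA to 2.5%, then pulverized at -70 °C and homogenized. Supernatant [14C]-cAMP expressed as fold over unmedicated slices; average of four experiments.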

For series [9], the species on record is Homo sapiens. The series is described as follows: Binding affinity to prostanoid receptor in [8-14C]adenine-treated human psoriatic skin slices assessed as increase in c-AMP production at 50 ug/ml after 30 mins by paper chromatographic analysis relative to control. A digest of the protocol:
as §2

For series [10], the species on record is Homo sapiens. The series is described as follows: Binding affinity to prostanoid receptor in [8-14C]adenine-treated human psoriatic skin slices assessed as increase in c-AMP production at 200 ug/ml after 30 mins by paper chromatographic analysis relative to control. Summed up:
as §2

The next series has as its system Canis familiaris. The series is described as follows: Antisecretory activity in dog assessed as reduction of gastric acid release at 12.3 mg/kg, po. The settings on record: Canis lupus familiaris, Stomach. It counts as functional, organism-based. The arrangement: dose 12.3 mg/kg. A digest of the protocol: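 Given orally to dogs at 12.3 mg/kg; gastric acid antisecretory effect assessed.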

For series [11], the species on record is Mus musculus. The series is described as follows: Binding affinity to prostanoid receptor in [8-14C]adenine-treated CD-1 mouse ovary assessed as increase in c-AMP production at 0.1 ug/ml after 30 mins by paper chromatographic analysis in presence of phosphodiesterase inhibitor theophylline relative to control. It counts as tissue-based. The settings on record: Female gonad. Summed up:
as §1

Series [12] relates to Lymphocyte. The series is described as follows: Inhibition of antigen-induced lymphocyte (unknown origin) transformation at 1 ug/mL relative to control. It counts as functional.
The species named for series [13] is Homo sapiens. The series is described as follows: Binding affinity to prostanoid receptor in [8-14C]adenine-treated human psoriatic skin slices assessed as increase in c-AMP production at 100 ug/ml after 30 mins by paper chromatographic analysis relative to control. A digest of the protocol:
as §2

The test system of series [14] is Lymphocyte. The series is described as follows: Inhibition of antigen-induced lymphocyte (unknown origin) transformation at 10 ug/mL relative to control. The class given is functional.
In series [15] the test system is Rattus norvegicus. The series is described as follows: Antihypertensive activity in spontaneous hypertensive rat model up to 40 mg/kg, po. The class given is functional, organism-based. Also noted: dose 40 mg/kg. Summed up:
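Spontaneously hypertensive rats dosed po at up to 40 mg/kg; antihypertensive effect assessed.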

Series [16] concerns the target T1, 15-hydroxyprostaglandin dehydrogenase [NAD(+)] (Homo sapiens, UniProt P15428).
T1 sequence (P15428 whole entry): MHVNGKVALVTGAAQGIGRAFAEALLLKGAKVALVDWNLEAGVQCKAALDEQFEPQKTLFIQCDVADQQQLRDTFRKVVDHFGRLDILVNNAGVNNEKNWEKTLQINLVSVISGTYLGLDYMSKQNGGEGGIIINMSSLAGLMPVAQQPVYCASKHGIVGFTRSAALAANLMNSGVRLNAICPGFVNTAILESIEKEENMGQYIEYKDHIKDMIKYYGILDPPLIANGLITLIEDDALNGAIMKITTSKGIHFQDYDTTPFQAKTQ
The series is described as follows: Metabolic stability of the compound assessed as 15-hydroxyprostanoid dehydrogenase (unknown origin)-mediated metabolite formation. It counts as ADME.

The species entered for series [17] is Mus musculus. The series is described as follows: Binding affinity to prostanoid receptor in [8-14C]adenine-treated CD-1 mouse ovary assessed as increase in c-AMP production at 0.05 ug/ml after 30 mins by paper chromatographic analysis in presence of phosphodiesterase inhibitor theophylline relative to control. The conditions noted are these: Female gonad. The class given is tissue-based. Summed up:
as §1

Series [18] is filed under the species Mus musculus. The series is described as follows: Binding affinity to prostanoid receptor in [8-14C]adenine-treated CD-1 mouse ovary assessed as increase in c-AMP production at 0.01 ug/ml after 30 mins by paper chromatographic analysis in presence of phosphodiesterase inhibitor theophylline relative to control. It counts as tissue-based. The conditions noted are these: Female gonad. Summed up: as §1

For series [19], the species on record is Homo sapiens. The series is described as follows: Binding affinity to prostanoid receptor in [8-14C]adenine-treated human psoriatic skin slices assessed as increase in c-AMP production at 10 ug/ml after 30 mins by paper chromatographic analysis relative to control. Summed up:
as §2

On to `CCCCCC(O)CCCC(CCCCCCC(=O)O)C(C)=O` (stereo not drawn), for which the fold change (FC) in the series filed under Mus musculus [1] turned out to be 2; in the series filed under Mus musculus [2], 16; in the series filed under Mus musculus [4], 16; in the series listed under Mus musculus [5], 14; in the series listed under Mus musculus [6] it was 23; in the series listed under Mus musculus [7], 11. Moreover, the INH in the series filed under Rattus norvegicus [3] turned out to be 1700 ngequiv.
For `CCCCC[C@H](O)CC[C@H]1CCC(=O)[C@@H]1CCCCCCC(=O)O`, the fold change (FC) in the series listed under Mus musculus [1] was determined as 10; in the series listed under Mus musculus [2] it was 19; in the series listed under Mus musculus [5] it was 26; in the series filed under Mus musculus [7], 25. Further, the INH in the series listed under Rattus norvegicus [3] came out at 10 ngequiv.
For `CS(=O)(=O)C(CCCCCCC(=O)O)CCCC(O)COc1ccc(F)cc1` (stereo not drawn), the fold change (FC) in the series listed under Mus musculus [1] stood at 1; in the series filed under Mus musculus [5], 23; in the series filed under Mus musculus [6], 27. Further, in the series filed under Rattus norvegicus [3], the INH came to 1.11 µgequiv.
The term inhibition denotes the change of the read-out against control, counted positive when it falls. Read a low inhibition as a response near the control. For the compound `CCCCCC(O)CCCC(CCCCCCC(=O)O)S(C)(=O)=O` (mixture of isomers), the fold change (FC) turned out to be 2.5 in the series filed under Homo sapiens [8]; 3.4 in the series filed under Homo sapiens [9]; 2.7 in the series filed under Homo sapiens [10]; 14 in the series listed under Mus musculus [1]; 2 in the series filed under Mus musculus [11]; 27 in the series listed under Mus musculus [5]. In addition, the fold change (FC) stood at 38 in the series filed under Mus musculus [6], 3.5 in the series filed under Homo sapiens [13] and 24 in the series listed under Mus musculus [7]. Moreover, the result with Canis familiaris and in the series with Rattus norvegicus [15] was inactive. Also, the INH in the series listed under Rattus norvegicus [3] was determined as 0.67 µgequiv. In the series with Lymphocyte [12], this compound showed an inhibition at 1 µg/mL of 30%. Besides, the inhibition at 10 µg/mL in the series on Lymphocyte [14] was determined as 88%. Also, the Stability entry in series [16] was “Stable”.
`CCCCCC(O)CCCC(CCCCCCC(=O)O)S(=O)(=O)CCO` (mixture of isomers): the results for the fold change (FC) in the series filed under Mus musculus [1], in the series listed under Mus musculus [5] and in the series filed under Mus musculus [6] were 0.7, 2 and 10, respectively.
Turning to `CCCCCC(O)CCCC(CCCCCCC(=O)O)SC` (mixture of isomers), the fold change (FC) in the series filed under Mus musculus [1] stood at 2.5; in the series listed under Mus musculus [5], 35; in the series listed under Mus musculus [6], 24. For the same compound, the INH in the series filed under Rattus norvegicus [3] worked out at 0.77 µgequiv.
`CCCCCC(O)CCCC(CCCCCCC(=O)O)SCCO` (mixture of isomers): the fold change (FC) was 1.5 in the series listed under Mus musculus [1], 4 in the series filed under Mus musculus [5] and 14 in the series listed under Mus musculus [6].
As to `CCCCCC(O)CCCC(CCCCCCC(=O)O)[S+](C)[O-]` (mixture of isomers), the fold change (FC) in the series listed under Mus musculus [1] is 4; in the series filed under Mus musculus [5] it was 40; in the series listed under Mus musculus [6], 57. For the same compound, the INH in the series filed under Rattus norvegicus [3] was determined as 7.14 µgequiv.
As to `CCCCCC(O)CCCCCS(=O)(=O)CCCCCCCC(=O)O` (racemic), the fold change (FC) in the series listed under Mus musculus [5] was 0.5; in the series filed under Mus musculus [6] it was 1.
Regarding `CCCCC[C@H](O)/C=C/[C@H]1[C@H](O)CC(=O)[C@@H]1CCCCCCC(=O)O` [ALPROSTADIL], the fold change (FC) was 54 in the series listed under Mus musculus [1]; 29 in the series listed under Mus musculus [17]; 8 in the series listed under Mus musculus [18]; 25 in the series listed under Mus musculus [11]; 10 in the series filed under Homo sapiens [19]. In the series with Lymphocyte [14], testing at 10 µg/mL gave an inhibition of 82%.
